An excerpt weighted towards active compounds, which were near 2.9% of everything screened.
Cneo AK release: Cryptococcus neoformans cell lysis inducers, primary screen, AK release luminescence, single concentration. lysis activity, % at 15 µM. 0.2% of 360,000 active. C. neoformans lysis, adenylate kinase release luminescence, 4 h; normalised: neutral wells 0, clomiphene wells 100;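 active = mean lysis activity across replicates of at least 80%, whatever share of replicates individually reach that level; inactive = mean lysis activity below 80%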
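Material – Cryptococcus neoformans yeast cells · Quantity – 5 × 10^6 yeast cells/mL · Buffer or medium – YPD medium · Compound – single dose · Timing – 4 h static compound exposure, 37 °C, read 1 h post-reagent · Signal – adenylate kinase release luminescence · Read-out basis – lysis from increased AK signal · Benchmarks – Clomiphene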
dFosB activator: activators of delta FosB homodimer, primary screen, biochemical, fluorescence polarization, TAMRA-CDK5 oligo, single point. AID 493131, 2011. Protein FosB (Mus musculus), P13346. 0.99% of 340,000 active. purified delta FosB; percent of positive-control signal above neutral wells. activation, % at 25 µM;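 active = mean activation above about 17%, with every replicate also reaching it, limit read from the data, passing the limit was not always enough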
GSIS activator: GLuc luminescence reporter in INS-1E cells, primary screen for activators of glucose-dependent secretion of insulin; INS-1E GLuc reporter insulin secretion, 2-3 h; activation, % at 16.6 µM; 0.61% of 370,000 active; AID 743287, 2014;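 active = lowest replicate activation of at least 40%, so every replicate reaches that level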;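 note: 0% = median of neutral control wells and 100% = median of IBMX positive control wells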
HIV Env fusion: inhibitors of HIV-1 Env-driven cell-cell fusion, primary screen, HeLa-JRFL effector, CEM21 target cells, luciferase; 1.1% of 360,000 active; inhibition, % at 12.3 µM;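 active = mean replicate inhibition score of at least 50 and every replicate individually at or above 50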;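 note: 0% = plate neutral controls and 100% = maraviroc near 300 nM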
PAX8 inh HTS: inhibitors of PAX8-driven TPO luciferase reporter, primary screen, RMG-I cells, single concentration; 1.2% of 360,000 active; AID 652154, 2013; inhibition, % at 12.6 µM; SteadyGlo, 24 h;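 active = mean replicate inhibition at least 60% with every replicate also reaching 60%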;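 note: luciferase light reporting Pax8 driven TPO promoter activity; plate controls were median of neutral control wells for no effect and mitoxantrone controls for full effect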
CDK5 inh: inhibitors of human CDK5/p35 kinase, primary screen, biochemical, single concentration. Cyclin-dependent kinase 5 (Homo sapiens) + Cyclin-dependent kinase 5 activator 1 (Homo …. inhibition, % at 10 µM. Recombinant CDK5/p35, ADP-Glo luminescence, 60 min. 0.01% of 330,000 active;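 active = highest replicate inhibition of at least 50% and at least 75% of replicates reaching 50%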;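 note: plate controls were DMSO neutral control for no effect and GW8510 at 10 µM for full effect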
Target sequence (Q00535 whole entry, looked up): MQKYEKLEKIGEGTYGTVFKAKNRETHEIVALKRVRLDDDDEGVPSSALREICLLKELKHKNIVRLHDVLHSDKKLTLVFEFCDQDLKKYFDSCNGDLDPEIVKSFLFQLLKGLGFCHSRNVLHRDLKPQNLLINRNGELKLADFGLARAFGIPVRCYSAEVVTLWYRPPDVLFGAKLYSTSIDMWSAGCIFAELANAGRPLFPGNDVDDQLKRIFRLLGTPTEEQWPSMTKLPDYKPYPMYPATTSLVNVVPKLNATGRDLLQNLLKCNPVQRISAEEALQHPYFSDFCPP
Target sequence (Q15078 whole entry, looked up): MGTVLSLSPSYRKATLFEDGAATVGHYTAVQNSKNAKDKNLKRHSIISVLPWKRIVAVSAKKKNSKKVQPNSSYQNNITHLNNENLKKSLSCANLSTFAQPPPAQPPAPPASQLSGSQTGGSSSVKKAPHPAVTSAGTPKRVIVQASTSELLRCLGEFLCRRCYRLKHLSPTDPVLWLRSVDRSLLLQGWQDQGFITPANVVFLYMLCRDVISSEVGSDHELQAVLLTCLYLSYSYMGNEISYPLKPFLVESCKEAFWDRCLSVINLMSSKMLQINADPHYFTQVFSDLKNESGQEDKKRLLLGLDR
Starred values were filed as active, the others as inactive; ? = inconclusive; · = no result shown; ! = not confirmed by another sample; [ ] = another dose, or the depositor's remark.

SMILES	Cneo AK release	dFosB activator	GSIS activator	HIV Env fusion	PAX8 inh HTS	CDK5 inh
CCC(C)Nc1nc(N)c([N+](=O)[O-])c(NCCO)n1 (configuration not stated)	·	-3.2	70.7*	-7.6	-2.6	10.8
C[C@H]1CN([C@@H](C)CO)S(=O)(=O)c2ccc(C#Cc3ccccn3)cc2O[C@H]1CN(C)Cc1ccccc1	0.5	·	-3.5	-6.1[16.7 µM]	·	·
Oc1ccc2ccccc2c1CN1CC2CCC(CC2)C1	7.2	4.3	·	?	83.8*	0.4
C[C@@H]1CCCCO[C@H](CN(C)C(=O)Nc2ccc(F)cc2)[C@@H](C)CN([C@@H](C)CO)C(=O)c2cc(NC(=O)NC3CCCCC3)ccc2O1	-0.5	·	-6.7	-18.3[16.7 µM]	66.4*	·
COc1ccccc1CNC(=O)C[C@H]1C=C[C@@H](NC(C)=O)[C@H](CO)O1	-0.2	·	-16.7	14.0[16.7 µM]	3.3	·
COc1cc(/C=C2\C(=O)ON=C2c2ccccc2)cc(Br)c1O	0.5	4.9	-8.4	0.8	36.3	1.6
O=C(CSc1nnc(CNc2ccc(F)cc2)o1)N1c2ccccc2Sc2ccccc21	33.4	-3.8	·	63.7*	·	0.0
Cc1csc(NC(=O)c2cn3ccccc3n2)n1	-33.7	-5.8	6.5	51.3	78.4*	12.8
CCOC(=O)C1CCN(C(=O)c2oc3ccc(S(=O)(=O)N4CC(C)CC(C)C4)cc3c2C)CC1 (configuration not stated)	2.4	-3.4	·	-7.6	13.9	1.7
CCc1ccc(NC(=O)CSc2nnc(-c3n[nH]c4ccccc34)n2-c2ccccc2)cc1	·	9.1	9.0	6.8	15.5	1.4
COc1ccc(C)cc1NS(=O)(=O)c1ccc(-c2cnc(C3CC3)o2)cc1	-0.5	-18.6	-31.3	-269.6	98.9*	-0.7
CC(=O)NC(CC(=O)NCCc1ccccc1)c1ccccc1 (configuration not stated)	4.5	-8.2	23.2	-0.6	-17.4	1.8
O=c1cc(C(Cl)(Cl)Cl)oc2c1ccc1ccccc12	-2.2	4.1	·	35.0	98.1*	2.2
Cc1ccc(CS(=O)Cc2ccc(C(=O)NCc3ccccc3)o2)cc1 (configuration not stated)	-1.5	-1.4	43.4*	9.0	-13.3	0.7
C[C@@H]1CN([C@@H](C)CO)C(=O)c2cccc(NS(=O)(=O)c3cn(C)cn3)c2O[C@H]1CN(C)Cc1ccc(C(=O)Nc2ccccc2N)cc1	·	·	15.6	·	-26.4	·
O=C(NC1CCCCC1)C(c1ccc(Cl)cc1)N(C(=O)c1cnccn1)c1ccc2c(c1)OCO2 (configuration not stated)	·	-8.5	·	83.2*	·	-0.1
Cc1ccc(NC(=O)c2cc(-c3cc(Cl)ccc3C)n[nH]2)cc1NS(C)(=O)=O	-1.6	·	-12.6	65.0*	40.1	·
C[C@@H]1CN([C@@H](C)CO)S(=O)(=O)c2ccc(C#Cc3cccc(F)c3)cc2O[C@H]1CN(C)C(=O)NC1CCCCC1	-0.2	·	-21.5	-21.4[16.7 µM]	25.5	·
COc1cccc(S(=O)(=O)N(C)C[C@H]2OCc3cnnn3CCCC(=O)N([C@H](C)CO)C[C@H]2C)c1	102.7*!	·	-5.2	8.4[16.7 µM]	-3.2	·
C[C@H](CO)N1C[C@H](C)[C@@H](CN(C)Cc2ccc(-c3ccccc3)cc2)Oc2ccc(NC(=O)Nc3ccc(C(F)(F)F)cc3)cc2CC1=O	-0.6	·	1.0	33.7[16.7 µM]	67.9*	·
COc1ccccc1CNc1nc(NCCOc2ccccc2Cl)c2sccc2n1	6.2	·	-3.1	72.4*	15.5	·
C[C@H](CO)N1C[C@H](C)[C@H](CN(C)S(=O)(=O)c2ccc(Cl)cc2)OCCCC[C@H](C)Oc2ccc(NS(=O)(=O)c3ccc(F)cc3)cc2C1=O	-0.4	·	7.1	-85.5[16.7 µM]	81.1*	·
O=C([C@@H]1N[C@@H]2c3ccc(-c4ccccc4)c(=O)n3C[C@@H]2[C@H]1CO)N1CCOCC1	-4.8	·	10.8	·	4.8	·
C[C@@H]1CN([C@H](C)CO)C(=O)c2cc(NC(=O)Nc3ccc(F)cc3)ccc2O[C@@H](C)CCCCO[C@H]1CN(C)C(=O)NC1CCCCC1	1.9	·	-20.8	2.8[16.7 µM]	84.0*	·
COc1ccc(-c2nnc(SCc3nnc(-c4ccc(Cl)cc4)o3)n2-c2ccccc2)cc1	-1.7	-3.1	-25.1	65.1*	·	-0.2
SMILES	Cneo AK release	dFosB activator	GSIS activator	HIV Env fusion	PAX8 inh HTS	CDK5 inh
COc1ccc(/C=c2/sc3n(c2=O)C(c2ccccc2OC)C2=C(N=3)c3ccccc3CC2)cc1O (configuration not stated)	-0.3	-6.9	·	-81.2	93.1*	-2.3
O=C(C[C@@H]1C=C[C@@H](NC(=O)c2ccc(F)cc2)[C@@H](CO)O1)NCc1ccncn1	52.3	·	-2.3	8.7[16.7 µM]	-0.5	·
C[C@H]1CN([C@@H](C)CO)C(=O)c2cc(NC(=O)Cn3cnnn3)ccc2O[C@@H]1CN(C)S(C)(=O)=O	-2.7	·	27.5	-14.9[16.7 µM]	·	·
Cc1ccc(NC(=O)c2ccc(-c3nn(C)c(=O)c4ccccc34)cc2)c(C)c1	-1.2	-4.7	·	22.3	·	-0.2
CC[C@@H](C(=O)[C@@H](C)[C@@H](O)[C@H](C)[C@@H]1O[C@@H]([C@@H](CC)C(=O)O)CC[C@@H]1C)[C@H]1O[C@]2(C=C[C@@H](O)[C@]3(CC[C@@](C)([C@H]4CC[C@](O)(CC)[C@H](C)O4)O3)O2)[C@H](C)C[C@@H]1C	2.1	-5.8	·	-13.0	108.8*	-1.1
CCCN1CCc2c(sc(NC(=O)c3ccc(S(=O)(=O)N(C)c4ccccc4)cc3)c2C(=O)NC)C1	-0.4	?	-21.2	16.2	43.6	0.3
CC(C)NC(=O)N(C)C[C@@H]1Oc2cc(C#Cc3ccc(F)cc3)ccc2S(=O)(=O)N([C@H](C)CO)C[C@H]1C	-2.9	·	-19.6	35.1[16.7 µM]	·	·
COc1ccc(COCC23N=C4SCc5ccccc5CN4[C@H](c4ccccc4O2)[C@H]3COC(=O)c2ccccc2)cc1	2.4	·	·	69.3*[16.7 µM]	6.9	·
CC(=O)NS(=O)(=O)c1ccc(NC(=O)COc2ccc(C(=O)c3ccccc3)cc2)cc1	1.4	1.3	13.4	·	75.3*	1.6
C[C@H]1CN([C@@H](C)CO)C(=O)Cc2cc(NC(=O)Nc3ccccc3)ccc2O[C@H]1CN(C)Cc1ccc(Oc2ccccc2)cc1	3.2	·	-5.5	-2.5[16.7 µM]	9.7	·
CC1C(=O)C(C)C(c2cc(Cl)ccc2O)NC1c1cc(Cl)ccc1O (configuration not stated)	2.2	19.8*	-26.3	19.1	-0.1	1.4
FC(F)(F)c1ccc(N2CCN(c3cc(-c4ccccc4)nc4ncnn34)CC2)nc1	-0.4	-11.4	·	77.5*	·	-0.2
O=C(CSc1ccccc1C(=O)NCc1ccccc1)NC12CC3CC(CC(C3)C1)C2	·	-1.1	-17.7	75.6*	3.5	-0.7
O=C(CSc1nnc(Cc2cccs2)n1C1CCCCC1)N1CCN(C(=O)c2ccco2)CC1	4.1	-4.7	·	-1.4	73.6*	-0.5
COc1ccc(S(=O)(=O)N2CCC(C(=O)NCc3ccccn3)CC2)cc1OC	0.1	3.1	46.1*	·	·	-1.1

Screening results deposited in PubChem BioAssay by Broad Institute.
